Source: PubChem BioAssay AID1916 (Vanderbilt High Throughput Screening Facility, 2009)
Active and inactive are the calls of the source. The rule behind the calls is not given here.

What follows are molecules tested against ATP-sensitive inward rectifier potassium channel 1 (Homo sapiens) (UniProt P48048) (assay: ROMK (Kir1.1) channel inhibitors among analogs, SAR follow-up, Tet-inducible ROMK cells, thallium flux, FluoZin2 (AID 1916)). Settings: thallium flux FluoZin2 fluorescence.
Procedure, shortened: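 Test system: Tet-induced ROMK-expressing cells; also added: thallium stimulus buffer; dosing: 11 concentrations, threefold steps; times: 20 min room-temperature dye loading, 20 min compound preincubation; read-out: early F/F0 slope as % TPNQ activity; detection: FluoZin2 dye fluorescence following thallium addition; buffer or medium: serum-free medium during overnight Tet induction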

ATP-sensitive inward rectifier potassium channel 1 (Homo sapiens), sequence (P48048 whole entry, looked up): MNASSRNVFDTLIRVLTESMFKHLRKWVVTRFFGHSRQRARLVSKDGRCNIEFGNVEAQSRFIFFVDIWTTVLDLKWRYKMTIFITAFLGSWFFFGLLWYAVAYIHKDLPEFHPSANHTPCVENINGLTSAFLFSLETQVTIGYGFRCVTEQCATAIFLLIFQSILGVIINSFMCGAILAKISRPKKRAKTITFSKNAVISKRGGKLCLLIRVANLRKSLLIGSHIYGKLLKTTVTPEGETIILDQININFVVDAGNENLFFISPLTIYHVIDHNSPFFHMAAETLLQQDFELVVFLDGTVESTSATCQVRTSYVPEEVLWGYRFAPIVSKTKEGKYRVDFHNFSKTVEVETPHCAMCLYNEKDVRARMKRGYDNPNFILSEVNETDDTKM

IC50 | Compound
inactive | Clc1ccc(CN2CCOCCOCCN(Cc3ccc(Cl)cc3)CCOCC2)cc1
30.6 µM | FC(F)(F)c1cccc(CN2CCOCCOCCN(Cc3cccc(C(F)(F)F)c3)CCOCC2)c1
13.3 µM | Cc1ccccc1CN1CCOCCOCCN(Cc2ccccc2C)CCOCC1
37.6 µM | COc1cc(CN2CCOCCOCCN(Cc3cc(OC)cc(OC)c3)CCOCC2)cc(OC)c1
14.2 µM | O=[N+]([O-])c1ccc(CN2CCOCCOCCN(Cc3ccc([N+](=O)[O-])cc3)CCOCC2)cc1
inactive | CC(C)c1ccc(CN2CCOCCOCCN(Cc3ccc(C(C)C)cc3)CCOCC2)cc1
25.2 µM | COc1cccc(CN2CCOCCOCCN(Cc3cccc(OC)c3)CCOCC2)c1
inactive | CN(C)c1ccc(CN2CCOCCOCCN(Cc3ccc(N(C)C)cc3)CCOCC2)cc1
inactive | COc1ccc(CN2CCOCCOCCN(Cc3ccc(OC)cc3)CCOCC2)cc1
6.62 µM | O=[N+]([O-])c1ccccc1CN1CCOCCOCCN(Cc2ccccc2[N+](=O)[O-])CCOCC1
32.6 µM | COC(=O)c1ccc(CN2CCOCCOCCN(Cc3ccc(C(=O)OC)cc3)CCOCC2)cc1
inactive | COc1ccccc1CN1CCOCCOCCN(Cc2ccccc2OC)CCOCC1
19.7 µM | Cc1ccsc1CN1CCOCCOCCN(Cc2sccc2C)CCOCC1
24.3 µM | FC(F)(F)c1cc(CN2CCOCCOCCN(Cc3cc(C(F)(F)F)cc(C(F)(F)F)c3)CCOCC2)cc(C(F)(F)F)c1
0.324 µM | N#Cc1cccc(CN2CCOCCOCCN(Cc3cccc(C#N)c3)CCOCC2)c1
8.53 µM | N#Cc1ccccc1CN1CCOCCOCCN(Cc2ccccc2C#N)CCOCC1
inactive | Oc1ccccc1CN1CCOCCOCCN(Cc2ccccc2O)CCOCC1

Same assay, conditions: thallium flux FluoZin2 fluorescence, at 1 mM (top of the series)

% TPNQ activity | Compound
43.4% | COc1ccc(CN2CCOCCOCCN(Cc3ccc(OC)nc3)CCOCC2)cn1
inactive | CSc1ccc(CN2CCOCCOCCN(Cc3ccc(SC)cc3)CCOCC2)cc1
14.7% | N#Cc1cc(CN2CCOCCOCCN(Cc3ccc(F)c(C#N)c3)CCOCC2)ccc1F
